Reference: ChEMBL document CHEMBL1145814, “Antiretroviral activity of semisynthetic derivatives of glycopeptide antibiotics” (J Med Chem, 2003)
In brackets after ≈: the same amount, converted by molar mass. Several values for one entry are separate records, joined by “and”; a condition that tells them apart may be missing. Identical values can stand only once.

Tests used:
Mus musculus [1] = species: Mus musculus; assay: Effective concentration of compound required to protect C3H/3T3 embryo murine fibroblasts against the MSV induced transformation; assay type: functional, organism-based
Method in brief: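 Monolayer murine embryo fibroblast C3H/3T3 cultures were infected with Moloney murine sarcoma virus at 75 focus-forming units and cultured with test compound. Transformation was examined microscopically on day 6 postinfection. EC50 is the concentration protecting cells against MSV-induced transformation by 50%.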

MOLT-4 = assay: Inhibitory concentration of compound against proliferation of human T-lymphocytic cells MOLT-4/C8 was determined; assay type: functional, cell-based
Method in brief: (§1)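 (5–7.5) × 10^4 cells per well were incubated with test compound at 37 °C in a humidified CO2 atmosphere. L1210 murine leukemia cells grew for 48 h, and CEM and Molt4/clone 8 human lymphocytes grew for 72 h. Cells were then counted with a Coulter counter. IC50 is the concentration inhibiting proliferation by 50%.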

L1210 = assay: Inhibitory concentration of compound against proliferation of murine lukemia cells L1210 was determined; assay type: functional, cell-based; conditions: Mus musculus; method in brief: as §1
[2] = system: Human immunodeficiency virus 1; assay: Effective concentration of compound required to protect human T-lymphocytic cells against the cytopathogenicity of HIV-1; assay type: functional, organism-based
[3] = system: Human immunodeficiency virus 2; assay: Concentration required to protect human T-lymphocytic cells against the cytopathogenicity of HIV-2; assay type: functional, organism-based
CCRF-CEM = assay: Inhibitory concentration against proliferation of human T-lymphocytic (CEM) cells; assay type: functional, cell-based; method in brief: as §1
Mus musculus [4] = species: Mus musculus; assay: Minimal inhibitory concentration required to cause a microscopic detectable alteration of C3H/3T3 embryo murine fibroblast cell morphology; assay type: functional
Method in brief: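 Uninfected C3H/3T3 murine embryo fibroblast cultures were exposed to test compound and checked microscopically for changes in cell morphology. The MIC is the concentration causing a microscopically detectable alteration of morphology.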

Row | SMILES | EC50 (Mus musculus [1]; Mus musculus, C3H/3T3) [µM] | IC50 (MOLT-4) [µM] | IC50 (L1210) [µM] | EC50 ([2]; Human immunodeficiency virus 1) [µM] | EC50 ([3]; Human immunodeficiency virus 2) [µM] | IC50 (CCRF-CEM; Homo sapiens, CCRF-CEM) [µM] | MIC (Mus musculus [4]) [µM] | EC50 (Mus musculus [1]) [µM] | EC50 [2] [µM] | EC50 [3] | IC50 (CCRF-CEM; ccrf-cem) [µM]
1 | NC1C(=O)NC2Cc3ccc(c(Cl)c3)Oc3cc4cc(c3O)Oc3ccc(cc3Cl)C(O)C3NC(=O)C(NC(=O)C4NC(=O)C(NC2=O)c2cc(O)cc(c2)Oc2cc1ccc2O)c1ccc(O)c(c1)-c1c(cc(O)c(CNC2C4CC5CC(C4)CC2C5)c1O)[C@H](C(=O)NC1C2CC4CC(C2)CC1C4)NC3=O (stereo partly drawn) | 2 | > 250 | 202 | 2.5 | 3.5 | > 250 | > 20 |  |  |  | 
2 | NC1C(=O)NC2Cc3ccc(c(Cl)c3)Oc3cc4cc(c3O)Oc3ccc(cc3Cl)C(O)C3NC(=O)C(NC(=O)C4NC(=O)C(NC2=O)c2cc(O)cc(c2)Oc2cc1ccc2O)c1ccc(O)c(c1)-c1c(O)cc(O)cc1[C@H](C(=O)O)NC3=O (stereo partly drawn) | 25 | > 500 | > 500 | 17 | 20 | > 500 | > 100 |  |  |  | 
3 | CN[C@H](CC(C)C)C(=O)N[C@H]1C(=O)N[C@@H](CC(N)=O)C(=O)N[C@H]2C(=O)N[C@H]3C(=O)N[C@H](C(=O)N[C@H](C(=O)NCc4ccc(-c5ccc(Cl)cc5)cc4)c4cc(O)cc(O)c4-c4cc3ccc4O)[C@H](O[C@H]3C[C@](C)(N)[C@@H](O)[C@H](C)O3)c3ccc(cc3)Oc3cc2cc(c3O[C@@H]2O[C@H](CO)[C@@H](O)[C@H](O)[C@H]2O[C@H]2C[C@](C)(N)[C@@H](O)[C@H](C)O2)Oc2ccc(cc2Cl)[C@H]1O | > 0.8 | 7.7 | 15 | > 10 | > 10 | 8.6 | 4 (≈ 7.03 µg/mL) |  |  |  | 
4 | CCCCc1ccc(CNCc2c(O)cc3c(c2O)-c2cc(ccc2O)C2NC(=O)C4NC(=O)C5NC(=O)C(Cc6ccc(c(Cl)c6)Oc6cc4cc(c6O)Oc4ccc(cc4Cl)C(O)C(NC2=O)C(=O)N[C@H]3C(=O)NC)NC(=O)C(NC(=O)OC(C)(C)C)c2ccc(O)c(c2)Oc2cc(O)cc5c2)cc1 (stereo partly drawn) | > 4 | > 100 | 70 | 6 | 12 | > 100 | 20 (≈ 29.7 µg/mL) |  |  |  | 
5 | CN[C@H](CC(C)C)C(=O)N[C@H]1C(=O)N[C@@H](CC(N)=O)C(=O)N[C@H]2C(=O)N[C@H]3C(=O)N[C@H](C(=O)N[C@H](C(=O)O)c4cc(O)cc(O)c4-c4cc3ccc4O)[C@H](O)c3ccc(c(Cl)c3)Oc3cc2cc(c3O[C@@H]2O[C@H](CO)[C@@H](O)[C@H](O)[C@H]2O[C@H]2C[C@](C)(N)[C@H](O)[C@H](C)O2)Oc2ccc(cc2Cl)[C@H]1O [VANCOMYCIN] | > 100 | > 500 | > 500 | > 250 | > 250 | > 500 | > 100 |  |  |  | 
6 | CN[C@@H](CC(C)C)C(=O)NC1C(=O)N[C@@H](CC(N)=O)C(=O)NC2C(=O)NC3C(=O)NC(C(=O)N[C@@H](C(=O)O)c4cc(O)cc(O)c4-c4cc3ccc4O)C(O)c3ccc(c(Cl)c3)Oc3cc2cc(c3O)Oc2ccc(cc2Cl)C1O (stereo partly drawn) | > 100 | > 500 | > 500 | 65 | > 250 | > 500 | > 100 |  |  |  | 
7 | COC(=O)[C@@H]1NC(=O)C2NC(=O)C(NC(=O)C3NC(=O)C4NC(=O)C(Cc5ccc(c(Cl)c5)Oc5cc3cc(c5O)Oc3ccc(cc3Cl)C2O)NC(=O)C(N)c2ccc(O)c(c2)Oc2cc(O)cc4c2)c2ccc(O)c(c2)-c2c(O)cc(O)cc21 (stereo partly drawn) | 12 | > 500 | 364 | 9.5 | 15 | 248 | > 100 |  |  |  | 
8 | CNC1C(=O)NC2Cc3ccc(cc3)Oc3cc4cc(c3O)Oc3ccc(cc3Cl)C(O)C3NC(=O)C(NC(=O)C4NC(=O)C(NC2=O)c2cc(cc(O)c2Cl)Oc2cc1ccc2O)c1ccc(O)c(c1)-c1c(O)cc(O)cc1[C@H](C(=O)O)NC3=O (stereo partly drawn) | 82 | > 500 | > 500 | 40 | > 50 | > 500 | > 100 |  |  |  | 
9 | CNC1C(=O)NC2Cc3ccc(cc3)Oc3cc4cc(c3O[C@@H]3O[C@@H](C(=O)O)[C@@H](O)[C@H](O)[C@@H]3N)Oc3ccc(cc3Cl)C(O)C3NC(=O)C(NC(=O)C4NC(=O)C(NC2=O)c2cc(cc(O)c2Cl)Oc2cc1ccc2O)c1ccc(O)c(c1)-c1c(O[C@H]2O[C@H](CO)[C@@H](O)[C@@H](O)[C@@H]2O)cc(O)cc1[C@H](C(=O)O)NC3=O (stereo partly drawn) | > 100 | > 500 | > 500 | > 250 | > 250 | > 500 | > 100 |  |  |  | 
10 | CNC(=O)[C@@H]1NC(=O)C2NC(=O)C(NC(=O)C3NC(=O)C4NC(=O)C(Cc5ccc(c(Cl)c5)Oc5cc3cc(c5O)Oc3ccc(cc3Cl)C2O)NC(=O)C(N)c2ccc(O)c(c2)Oc2cc(O)cc4c2)c2ccc(O)c(c2)-c2c1cc(O)c(CNC1C3CC4CC(C3)CC1C4)c2O (stereo partly drawn) | 9.5 | > 250 | 212 | 5 | 17 | > 250 | > 20 |  |  |  | 
11 | CNC(CC(C)C)C(=O)NC1C(=O)NC(CC(N)=O)C(=O)NC2C(=O)NC3C(=O)NC(C(=O)N[C@@H](C(=O)O)c4cc(O)c(CN5CCN(Cc6ccc(-c7ccccc7)cc6)CC5)c(O)c4-c4cc3ccc4O)C(O)c3ccc(cc3)Oc3cc2cc(c3O)Oc2ccc(cc2Cl)C1O (stereo partly drawn) | 13 | > 500 | 250 | 5.5 | 12 | > 500 | > 100 |  |  |  | 
12 | CCCCCCCCCCNC(=O)[C@H]1NC(=O)[C@H]2NC(=O)[C@H](NC(=O)[C@@H]3NC(=O)[C@H](CC(N)=O)NC(=O)[C@H](NC(=O)[C@@H](CC(C)C)NC)[C@H](O)c4ccc(c(Cl)c4)Oc4cc3cc(c4O[C@@H]3O[C@H](CO)[C@@H](O)[C@H](O)[C@H]3O[C@H]3C[C@](C)(N)C(O)[C@H](C)O3)Oc3ccc(cc3Cl)[C@H]2O)c2ccc(O)c(c2)-c2c(O)cc(O)cc21 (stereo partly drawn) | > 4 | > 10 | 30 | > 10 | > 10 | 30 | 20 (≈ 31.8 µg/mL) |  |  |  | 
13 | CNC(=O)[C@@H]1NC(=O)C2NC(=O)C(NC(=O)C3NC(=O)C(CC(N)=O)NC(=O)C(NC(=O)C(CC(C)C)N(C)C(=O)OC(C)(C)C)C(O)c4ccc(c(Cl)c4)Oc4cc3cc(c4O)Oc3ccc(cc3)C2O)c2ccc(O)c(c2)-c2c1cc(O)c(CN1CCN(Cc3ccc(-c4ccccc4)cc3)CC1)c2O (stereo partly drawn) | > 4 | > 100 | 84 | 4 | 3.5 | > 100 | 20 (≈ 29.7 µg/mL) |  |  |  | 
14 | CCCCc1ccc(CNC2C(Oc3c4cc5cc3Oc3ccc(cc3Cl)C(O)C3NC(=O)C(NC(=O)C5NC(=O)C5NC(=O)C(Cc6ccc(cc6)O4)NC(=O)C(NC)c4ccc(O)c(c4)Oc4cc(O)c(Cl)c5c4)c4ccc(O)c(c4)-c4c(O)cc(O)cc4[C@H](C(=O)NCCCN(C)C)NC3=O)OC(C(=O)NCCCN(C)C)C(O)C2O)cc1 (stereo partly drawn) | > 20 | 66 | 36 | 12 | > 50 | > 250 | > 100 |  |  |  | 
15 | CCCCc1ccc(CN2CCN(Cc3c(O)cc4c(c3O)-c3cc(ccc3O)C3NC(=O)C5NC(=O)C6NC(=O)C(Cc7ccc(c(Cl)c7)Oc7cc5cc(c7O)Oc5ccc(cc5Cl)C(O)C(NC3=O)C(=O)N[C@H]4C(=O)NCCCN(C)C)NC(=O)C(N)c3ccc(O)c(c3)Oc3cc(O)cc6c3)CC2)cc1 (stereo partly drawn) | 2.4 | 108 | 29 | 3 |  | > 500 | 20 (≈ 30.5 µg/mL) | 3.5 | 4 | 5 µM and 13 µM | > 250
